Values after ≈ are worked out from the molar mass of the structure shown.
What was measured:
Cavia porcellus [1] = assay: Compound was evaluated in vivo for collapse time in guinea pig anaphylaxis model at dose 10 mg/kg; assay type: functional
Outline: (§1)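 Guinea pigs were sensitized with 10% ovalbumin (1 mL s.c. plus 1 mL i.p.), and about 4 weeks later received the antagonist orally. They were then exposed to aerosolized ovalbumin, with collapse time as the endpoint and no collapse within 6 min taken as maximal protection. Groups (4–15 animals) were compared with controls by one-way ANOVA and Dunnett's test after Bartlett's test.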

Cavia porcellus [2] = species: Cavia porcellus; assay: Compound was evaluated for the inhibitory activity against slow reacting substance of anaphylaxis (SRS-A) of guinea pig ileum; assay type: functional, organism-based
Outline: (§2)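 Guinea pig ileum strip in Tyrode's solution at 37 °C, aerated with 95% O2-5% CO2. SRS-A came from rat peritoneal shock fluid after passive peritoneal anaphylaxis, and its specificity was checked against atropine (5 × 10^-7 M) and mepyramine (10^-6 M). The SRS-A dose was set to give ca. 60% of maximal contraction. Antagonist was added 2 min before challenge; percent inhibition was read, and IC50 was interpolated from dose-response curves.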

Cavia porcellus [3] = species: Cavia porcellus; assay: Compound was evaluated for the inhibitory activity against slow reacting substance of anaphylaxis (SRS-A) of guinea pig ileum;NA means not active; assay type: functional, organism-based
Outline: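 Guinea pig ileum strip in Tyrode's solution at 37 °C, aerated with 95% O2-5% CO2. SRS-A came from rat peritoneal shock fluid after passive peritoneal anaphylaxis, dosed to give ca. 60% of maximal contraction. Atropine (5 × 10^-7 M) and mepyramine (10^-6 M) checks were run. Antagonist was added 2 min before SRS-A challenge, and percent inhibition recorded. IC50 was interpolated from two or at least three dose-response curves.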

Cavia porcellus [4] = species: Cavia porcellus; assay: Compound was evaluated for the inhibitory activity against Histamine in guinea pig ileum; assay type: functional; design: concentration or dose not given beside the values
Cavia porcellus [5] = species: Cavia porcellus; assay: Compound was evaluated for the inhibitory activity against Acetylcholine in guinea pig ileum; assay type: functional; design: concentration or dose not given beside the values
Cavia porcellus [6] = species: Cavia porcellus; assay: Compound was evaluated for the inhibitory activity against Serotonin in guinea pig ileum; assay type: functional
Cavia porcellus [7] = assay: Compound was evaluated in vivo for collapse time in guinea pig anaphylaxis model at dose 5 mg/kg; assay type: functional; outline: as §1
Cavia porcellus [8] = species: Cavia porcellus; assay: Compound was evaluated for the inhibitory activity against slow reacting substance of anaphylaxis (SRS-A) of guinea pig ileum;NA denotes not active; assay type: functional, organism-based; outline: as §2

| SMILES | Collapse time (Cavia porcellus [1]) [s] | IC50 (Cavia porcellus [2]) [µg/mL] | IC50 (Cavia porcellus [3]) | Inhibition (Cavia porcellus [4]) [%] | Inhibition (Cavia porcellus [5]) [%] | Inhibition (Cavia porcellus [6]) [%] | Collapse time (Cavia porcellus [7]) [s] | IC50 (Cavia porcellus [8]) |
| --- | --- | --- | --- | --- | --- | --- | --- | --- |
| C=C(C)[C@H]1Cc2c(ccc3c2OC2COc4cc(OC)c(OC)cc4C2/C3=N/O)O1 (stereo not given in full) | 248 | 0.4 (≈ 0.977 µM) |  |  |  |  |  |  |
| C=C(C)[C@H]1Cc2c(ccc(C(=O)Cc3cc(OC)c(OC)cc3OCC(=O)O)c2O)O1 | 167 |  | Not Active | 0 | 0 |  |  |  |
| C=C(C)[C@H]1Cc2c(ccc3c2OC2COc4cc(OC)c(OC)cc4C2/C3=N/OC(C)=O)O1 (stereo not given in full) |  | 0.4 (≈ 0.886 µM) |  |  |  |  |  |  |
| C=C(C)[C@H]1Cc2c(ccc3c2O[C@H]2COc4cc(OC)c(OC)cc4[C@H]2C3=O)O1 | 240 | 0.0247 (≈ 0.0626 µM) |  | 28 | 11 | 87 |  |  |
| COc1cc2c(cc1OC)[C@@H]1C(=O)c3ccc4c(c3O[C@@H]1CO2)C[C@H](C(C)C)O4 |  | 0.0238 (≈ 0.06 µM) |  | 29 | 25 | 60 |  |  |
| C=C(C)[C@H]1Cc2c(ccc3c2OC2COc4cc(OC)c(OC)cc4C2(OC(C)=O)C3=O)O1 (stereo not given in full) [ACETYLROTENOLENE] |  |  | Not Active | 0 | 0 |  |  |  |
| C=C(C)[C@H]1Cc2c(ccc3c(=O)c4c(oc23)COc2cc(OC)c(OC)cc2-4)O1 [DEHYDROROTENONE] | 248 |  |  | 0 | 0 |  | 216 | Not Active |
| CCCc1c(OCC(O)COc2ccc3c(=O)cc(C(=O)[O-])oc3c2CCC)ccc(C(C)=O)c1O.[Na+] (stereo not given) [FPL-55712 SODIUM SALT] | 253 | 0.042 |  | 0 | 0 | 0 |  |  |
| COc1cc2c(cc1OC)[C@@H]1C(=O)c3ccc4oc(C(C)C)cc4c3O[C@@H]1CO2 [ISOROTENONE] | 211 | 0.062 (≈ 0.157 µM) |  | 30 | 28 |  |  |  |
| C=C(C)[C@H]1Cc2c(ccc3c2OC2COc4cc(OC)c(OC)cc4C2/C3=N/OC(=O)OCC)O1 (stereo not given in full) [O-CARBETHOXY ROTENONE OXIME] |  | 0.4 (≈ 0.831 µM) |  |  |  |  |  |  |
| C=C(C)[C@H]1Cc2c(ccc3c2O[C@@H]2COc4cc(OC)c(OC)cc4[C@@H]2C3=O)O1 [ROTENONE] |  | 0.0155 (≈ 0.0393 µM) |  | 38 | 15 | 92 | 288 |  |
| COc1cc2c(cc1OC)[C@]1(O)C(=O)c3ccc4c(c3O[C@@H]1CO2)C=CC(C)(C)O4 [TEPHROSIN] |  | 0.2 (≈ 0.487 µM) |  |  |  |  |  |  |

Reference: ChEMBL document CHEMBL1121506, “Evaluation of rotenone and related compounds as antagonists of slow-reacting substance of anaphylaxis” (J Med Chem, 1980)
